Measurements as given in ChEMBL document CHEMBL1156295, “In vitro and in vivo photocytotoxicity of boron dipyrromethene derivatives for photodynamic therapy” (J Med Chem, 2010).

Assays:
Assay type in all cases: functional, cell-based
HL-60 [1] = experiment: Phototoxicity against human HL60 cells irradiated with 4.1 J/cm^2 broad spectrum light treated 2 hrs before irradiation measured after 24 hrs by MTT assay; conditions: HL-60, light or radiation study
Summary of the method: (§1)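 HL60 at 15000 cells/well; HSC-2 and HK1 at 3000 cells/well, adhered overnight; phenol-red-free medium with 10% FBS. Compound tested at 0.001–100.0 μM from DMSO stock; controls 0.01% DMSO. After 2 h, irradiated with broad-spectrum light at 6.8 mW/cm2, or dark. After 24 h, MTT 4 h at 37 °C, formazan in DMSO, A570. Three determinations, mean ± SD.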

[2] = Cytotoxicity against human HK1 cells after 24 hrs by MTT assay; conditions: HK-1, 24 h; summary of the method: as §1
[3] = Phototoxicity against human HK1 cells irradiated with 4.1 J/cm^2 broad spectrum light treated 2 hrs before irradiation measured after 24 hrs by MTT assay; conditions: HK-1, light or radiation study; summary of the method: as §1
HSC-2 [4] = experiment: Phototoxicity against human HSC2 cells irradiated with 4.1 J/cm^2 broad spectrum light treated 2 hrs before irradiation measured after 24 hrs by MTT assay; conditions: HSC-2, light or radiation study; summary of the method: as §1
HSC-2 [5] = experiment: Cytotoxicity against human HSC2 cells after 24 hrs by MTT assay; conditions: HSC-2, 24 h; summary of the method: as §1
HL-60 [6] = experiment: Cytotoxicity against human HL60 cells after 24 hrs by MTT assay; conditions: HL-60, 24 h; summary of the method: as §1

Compound `CC1=CC(C)=[N+]2C1=Cc1c(C)cc(C)n1[B-]2(F)F` has an IC50 (HL-60 [1]) of 4.4 µM, an IC50 [2] of 76.8 µM and an IC50 [3] of 6.2 µM. The IC50 (HSC-2 [4]) was 8.7 µM, the IC50 (HSC-2 [5]) was greater than 100 µM and the IC50 (HL-60 [6]) was greater than 100 µM.

Work on `CC1=C(I)C(C)=[N+]2C1=Cc1c(C)c(I)c(C)n1[B-]2(F)F` yielded an IC50 (HL-60 [1]) of 0.062 µM, an IC50 [2] greater than 100 µM and an IC50 [3] of 0.57 µM. The IC50 (HSC-2 [4]) was 0.64 µM, the IC50 (HSC-2 [5]) was greater than 100 µM and the IC50 (HL-60 [6]) was greater than 100 µM.

In the case of `CC1=C(I)C(C)=[N+]2C1=C(c1ccc(I)cc1)c1c(C)c(I)c(C)n1[B-]2(F)F`, the IC50 (HL-60 [1]) is reported as 0.42 µM, the IC50 [2] is reported as 95.5 µM and the IC50 [3] is reported as 0.69 µM. It also gave an IC50 (HSC-2 [4]) of 0.5 µM, an IC50 (HSC-2 [5]) of 10 µM and an IC50 (HL-60 [6]) of 10 µM.

For `COC(=O)/C=C/C1=C(C)C2=Cc3c(C)c(/C=C/C(=O)OC)c(C)n3[B-](F)(F)[N+]2=C1C`, the IC50 (HL-60 [1]) was 5.2 µM, the IC50 [2] was greater than 100 µM and the IC50 [3] was 8.5 µM. The IC50 (HSC-2 [4]) was 11.1 µM, the IC50 (HSC-2 [5]) was greater than 100 µM and the IC50 (HL-60 [6]) was greater than 100 µM.

Compound `CC1=C(S(=O)(=O)O)C(C)=[N+]2C1=C(c1ccc(I)cc1)c1c(C)c(S(=O)(=O)O)c(C)n1[B-]2(F)F` has an IC50 (HL-60 [1]) of 54.3 µM, an IC50 [2] greater than 100 µM and an IC50 [3] of 59 µM. It also gave an IC50 (HSC-2 [4]) of 59.4 µM, an IC50 (HSC-2 [5]) greater than 100 µM and an IC50 (HL-60 [6]) greater than 100 µM.

With `COC(=O)C1=CCCCC1C1=C(C)C2=Cc3c(C)cc(C)n3[B-](F)(F)[N+]2=C1C` (configuration not stated) the IC50 (HL-60 [1]) was 4.9 µM, the IC50 [2] was greater than 100 µM and the IC50 [3] was 5 µM. It also gave an IC50 (HSC-2 [4]) of 4.1 µM, an IC50 (HSC-2 [5]) greater than 100 µM and an IC50 (HL-60 [6]) greater than 100 µM.

In the case of `CC1=C(/C=C/S(=O)(=O)O)C(C)=[N+]2C1=Cc1c(C)cc(C)n1[B-]2(F)F`, the IC50 (HL-60 [1]) is reported as greater than 100 µM, the IC50 [2] is reported as greater than 100 µM and the IC50 [3] is reported as greater than 100 µM. The IC50 (HSC-2 [4]) was greater than 100 µM, the IC50 (HSC-2 [5]) was greater than 100 µM and the IC50 (HL-60 [6]) was greater than 100 µM.

`CCCCOC(=O)/C=C/C1=C(C)C2=Cc3c(C)c(/C=C/C(=O)OCCCC)c(C)n3[B-](F)(F)[N+]2=C1C` gave an IC50 (HL-60 [1]) of 57.7 µM, an IC50 [2] greater than 100 µM and an IC50 [3] greater than 100 µM. For the same compound, the IC50 (HSC-2 [4]) was 37.7 µM, the IC50 (HSC-2 [5]) was greater than 100 µM and the IC50 (HL-60 [6]) was greater than 100 µM.

Work on `CC1=C(C=O)C(C)=[N+]2C1=Cc1c(C)cc(C)n1[B-]2(F)F` yielded an IC50 (HL-60 [1]) greater than 100 µM, an IC50 [2] greater than 100 µM and an IC50 [3] greater than 100 µM. For the same compound, the IC50 (HSC-2 [4]) was greater than 100 µM, the IC50 (HSC-2 [5]) was greater than 100 µM and the IC50 (HL-60 [6]) was greater than 100 µM.

`COC(=O)/C=C/C1=C(C)C2=Cc3c(C)cc(C)n3[B-](F)(F)[N+]2=C1C` gave an IC50 (HL-60 [1]) of 4.8 µM, an IC50 [2] greater than 100 µM and an IC50 [3] of 5.3 µM. The IC50 (HSC-2 [4]) was 5.4 µM, the IC50 (HSC-2 [5]) was greater than 100 µM and the IC50 (HL-60 [6]) was greater than 100 µM.

In the case of `COC(=O)C1=CCCC1C1=C(C)C2=Cc3c(C)c(C4CCC=C4C(=O)OC)c(C)n3[B-](F)(F)[N+]2=C1C` (configuration not stated), the IC50 (HL-60 [1]) is reported as 3.8 µM, the IC50 [2] is reported as greater than 100 µM and the IC50 [3] is reported as 4.8 µM. For the same compound, the IC50 (HL-60 [6]) was greater than 100 µM.

`CC1=C(/C=C/C(=O)O)C(C)=[N+]2C1=Cc1c(C)cc(C)n1[B-]2(F)F` gave an IC50 (HL-60 [1]) greater than 100 µM, an IC50 [2] greater than 100 µM and an IC50 [3] greater than 100 µM. It also gave an IC50 (HSC-2 [4]) greater than 100 µM, an IC50 (HSC-2 [5]) greater than 100 µM and an IC50 (HL-60 [6]) greater than 100 µM.

Work on `CCCCOC(=O)/C=C/C1=C(C)C2=Cc3c(C)cc(C)n3[B-](F)(F)[N+]2=C1C` yielded an IC50 (HL-60 [1]) of 0.49 µM, an IC50 [2] of 99.6 µM and an IC50 [3] of 1.1 µM. The IC50 (HSC-2 [4]) was 0.6 µM, the IC50 (HSC-2 [5]) was greater than 100 µM and the IC50 (HL-60 [6]) was greater than 100 µM.

Work on `CC1=CC(C)=[N+]2C1=C(c1ccc(I)cc1)c1c(C)cc(C)n1[B-]2(F)F` yielded an IC50 (HL-60 [1]) of 2.7 µM, an IC50 [2] greater than 100 µM and an IC50 [3] of 5.7 µM. The IC50 (HSC-2 [4]) was 5.1 µM, the IC50 (HSC-2 [5]) was greater than 100 µM and the IC50 (HL-60 [6]) was greater than 100 µM.
